ChEMBL document CHEMBL1212828, “Synthesis and biological evaluation of novel pyrazole compounds” (Bioorg Med Chem, 2010)
Calls of active or inactive are those of the source. The calls are words filed in the database; no cut-off is given here.

What was measured:
[1] = target: T1, Prostaglandin G/H synthase 1 (Ovis aries) (UniProt P05979); experiment: Inhibition of ovine COX1 at 100 uM
T1 sequence (whole entry): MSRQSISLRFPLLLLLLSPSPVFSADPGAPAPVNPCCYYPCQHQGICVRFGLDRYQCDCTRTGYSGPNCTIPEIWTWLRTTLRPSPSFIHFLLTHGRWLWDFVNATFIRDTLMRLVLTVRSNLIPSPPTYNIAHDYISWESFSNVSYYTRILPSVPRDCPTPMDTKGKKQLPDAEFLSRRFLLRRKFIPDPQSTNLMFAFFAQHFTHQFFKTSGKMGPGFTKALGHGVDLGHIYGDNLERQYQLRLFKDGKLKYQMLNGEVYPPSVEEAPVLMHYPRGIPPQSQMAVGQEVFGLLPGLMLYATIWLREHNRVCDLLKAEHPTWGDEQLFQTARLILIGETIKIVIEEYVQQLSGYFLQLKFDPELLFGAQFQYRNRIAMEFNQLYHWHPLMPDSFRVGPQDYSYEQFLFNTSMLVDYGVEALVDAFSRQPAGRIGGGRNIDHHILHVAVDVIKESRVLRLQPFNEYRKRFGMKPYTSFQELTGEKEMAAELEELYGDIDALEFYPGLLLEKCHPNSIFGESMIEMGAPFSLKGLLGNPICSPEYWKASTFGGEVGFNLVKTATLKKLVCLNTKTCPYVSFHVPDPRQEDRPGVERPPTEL
Outline: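 Screening kit with ovine COX-1 and human recombinant COX-2, run per manufacturer's protocol; percent inhibition of prostaglandin production measured for each isoform.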

THP-1 [2] = experiment: Neuroprotective activity against LPS and IFN-gamma-stimulated neurotoxin production in human THP1 cell assessed as inhibition of THP1 cell secretion-induced toxicity to human SY-SH5Y cells after 48 hrs of LPS nd IFN-gamma challenge measured after 72 hrs by MTT assay; type: functional, cell-based
Outline: (§1)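 THP-1 cells given compound 15 min before LPS (0.5 µg/mL) plus IFN-γ (150 U/mL), then incubated 48 h. Cell-free supernatant moved onto SH-SY5Y cells plated 24 h earlier. Neuronal survival after 72 h by MTT assay or LDH release. 11 independent experiments; IC50 estimated.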

THP-1 [3] = experiment: Neuroprotective activity against LPS and IFN-gamma-stimulated neurotoxin production in human THP1 cell assessed as inhibition of THP1 cell secretion-induced toxicity to human SY-SH5Y cells after 48 hrs of LPS nd IFN-gamma challenge measured after 72 hrs by LDH release assay; type: functional, cell-based; outline: as §1
Rattus norvegicus [4] = experiment: Antiinflammatory activity in Wistar albino rat assessed as inhibition of formalin-induced paw edema at 20 mg/kg, po administered 1 hr prior to formalin challenge measured after 2 hrs relative to control; type: functional
Outline: (§2)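 Male Wistar rats, 180–200 g, groups of five; single oral dose 1 h before 2% formalin (0.1 mL) into subplantar left hind paw under light ether anaesthesia. Paw volume read by water plethysmometer at baseline and 1, 2, 3, 4 h; % inhibition = control (Vt−Vo) minus treated (Vt−Vo), over control, ×100. Means ± SEM; ANOVA with Student–Newman–Keuls.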

Rattus norvegicus [5] = experiment: Antiinflammatory activity in Wistar albino rat assessed as inhibition of formalin-induced paw edema at 20 mg/kg, po administered 1 hr prior to formalin challenge measured after 4 hrs relative to control; type: functional; outline: as §2
THP-1 [6] = experiment: Antiinflammatory activity in human THP1 cells assessed as reduction in LPS and IFN-gamma-induced MCP1 level at 500 uM after 24 hrs; type: functional, cell-based
Outline: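 THP-1 cells in DMEM-F12 with 5% FBS, 24-well plates, pretreated 15 min with compound or DMSO vehicle, then stimulated with LPS 0.5 µg/mL plus IFN-γ 150 U/mL for 24 h. Death read as supernatant LDH (iodonitrotetrazolium formazan, 490 nm, fraction of Triton X-100 lysate); survival by MTT; MCP-1 by ELISA. Concentration effects by randomized block ANOVA; 8–11 independent experiments.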

THP-1 [7] = experiment: Neuroprotective activity against LPS and IFN-gamma-stimulated neurotoxin production in human THP1 cells assessed as inhibition of THP1 cell secretion-induced toxicity to human sSH-SY5Y cells after 72 hrs by LDH release assay; type: functional, cell-based
Outline: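 THP-1 cells pretreated 15 min with compound, then stimulated with LPS (0.5 µg/mL) plus IFN-γ (150 U/mL) for 24 h. Cell-free supernatant transferred to SH-SY5Y cells plated 24 h earlier (2 × 10^5 cells/mL). After 72 h, SH-SY5Y viability read by MTT (0.5 mg/mL, 1 h, 37 °C, OD570) or by LDH release (OD490, relative to Triton X-100 lysis). IC50 estimated.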

SH-SY5Y [8] = experiment: Cytotoxicity against human SH-SY5Y cells assessed as reduction in cell viability at 500 uM after 72 hrs by MTT assay; type: functional
Outline: (§3)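 SH-SY5Y neuroblastoma cells exposed directly to compound at 5–500 µM; viability determined 72 h later by MTT (0.5 mg/mL final, 1 h at 37 °C, SDS/DMF solubilization overnight, 570 nm), relative to cells in fresh medium only.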

THP-1 [9] = experiment: Neuroprotective activity against LPS and IFN-gamma-stimulated neurotoxin production in human THP1 cells assessed as increase in THP1 cell secretion-induced LDH release to human SY-SH5Y cells at 10 to 100 uM after 72 hrs; type: functional, cell-based
Outline: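 THP-1 cells treated with 10–100 µM compound 15 min before LPS/IFN-γ stimulation for 24 h. Supernatants transferred to SH-SY5Y cells. After 72 h, LDH released into the neuronal medium measured colorimetrically and expressed as a fraction of Triton X-100-lysed wells.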

SH-SY5Y [10] = experiment: Cytotoxicity against human SH-SY5Y cells assessed as reduction in cell viability at 100 uM after 72 hrs by MTT assay; type: functional; outline: as §3
SH-SY5Y [11] = experiment: Neuroprotective activity against H2O2-induced oxidative stress in human SH-SY5Y cells; type: functional, cell-based
Outline: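 SH-SY5Y cells seeded at 2 × 10^5/mL in DMEM-F12 with 5% FBS; after 24 h medium replaced by supernatant of THP-1 cells stimulated 24 h with LPS + IFN-γ, or by medium containing 250 µM H2O2, with compound added at transfer. Cell death measured by LDH assay 72 h later; five independent experiments; randomized block ANOVA.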

THP-1 [12] = experiment: Antiinflammatory activity in human THP1 cells assessed as reduction in LPS and IFN-gamma-induced level at 500 uM after 24 hrs
SH-SY5Y (Homo sapiens) = experiment: Neuroprotective activity against LPS and IFN-gamma-induced human THP1 cell supernatant-induced death of human SH-SY5Y cells after 72 hrs by MTT assay; details: THP-1

| Compound | inhibition [1] | IC50 (THP-1 [2]) | IC50 (THP-1 [3]) | inhibition in vivo at 20 mg/kg (Rattus norvegicus [4]) | inhibition in vivo at 20 mg/kg (Rattus norvegicus [5]) | Activity (THP-1 [6]) | Activity (THP-1 [7]) | Activity (SH-SY5Y [8]) | Activity (THP-1 [9]) | Activity (SH-SY5Y [10]) | Activity (SH-SY5Y [11]) | Activity (THP-1 [12]) | Activity (SH-SY5Y (Homo sapiens)) |
| --- | --- | --- | --- | --- | --- | --- | --- | --- | --- | --- | --- | --- | --- |
| CC(NC(=O)C(=O)Nc1c(C#N)cnn1-c1ccccc1)c1ccccc1 (stereo unspecified) | 24.5% | 14 µM | 40 µM | 27% | 50% |  |  |  |  |  |  |  |  |
| N#Cc1cnn(-c2ccccc2)c1NC(=O)C(=O)Nc1c(C#N)cnn1-c1ccccc1 | 11.2% |  |  | 41% | 58% | Active | Active | 86% | Active | 23% | inactive | Active | Active |
